The source made the active and inactive calls. No cut-off for these calls is given here.

Test [1] has as its target Telomerase reverse transcriptase (Homo sapiens) (UniProt O14746). The test can be described thus: Inhibition of human telomerase activity at 100 ug/mL by TRAP assay. The method, boiled down:
(§1)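 TRAP format: DMSO-dissolved samples in a 50 µL mix with HT1080 cell extract, pH 8.3 Tris-HCl/KCl/MgCl2/EGTA/Tween 20 buffer, TS primer, 50 µM each dNTP, 2 U Taq and [32P]dCTP; CX primer held under wax. Extension ran 30 min at 23 °C, then 90 °C for 90 s and 31 PCR cycles. Products were bound to DE-51 paper and scintillation-counted. Inhibition was taken relative to DMSO, minus RNase-treated extract background.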

The target of test [2] is DNA polymerase I, thermostable (Thermus aquaticus) (UniProt P19821). The test can be described thus: Inhibition of Taq polymerase in RNase treated human HT1080 cells at 100 ug/mL by PCR. The class given is cell-based. Particulars: HT-1080.
The target in test [3] is Telomerase reverse transcriptase (Homo sapiens) (UniProt O14746). Briefly: Inhibition of human telomerase activity by TRAP assay. The conditions noted are these: concentration not given here. The method, boiled down:
as §1

Chain of Telomerase reverse transcriptase (Homo sapiens) (O14746 whole entry): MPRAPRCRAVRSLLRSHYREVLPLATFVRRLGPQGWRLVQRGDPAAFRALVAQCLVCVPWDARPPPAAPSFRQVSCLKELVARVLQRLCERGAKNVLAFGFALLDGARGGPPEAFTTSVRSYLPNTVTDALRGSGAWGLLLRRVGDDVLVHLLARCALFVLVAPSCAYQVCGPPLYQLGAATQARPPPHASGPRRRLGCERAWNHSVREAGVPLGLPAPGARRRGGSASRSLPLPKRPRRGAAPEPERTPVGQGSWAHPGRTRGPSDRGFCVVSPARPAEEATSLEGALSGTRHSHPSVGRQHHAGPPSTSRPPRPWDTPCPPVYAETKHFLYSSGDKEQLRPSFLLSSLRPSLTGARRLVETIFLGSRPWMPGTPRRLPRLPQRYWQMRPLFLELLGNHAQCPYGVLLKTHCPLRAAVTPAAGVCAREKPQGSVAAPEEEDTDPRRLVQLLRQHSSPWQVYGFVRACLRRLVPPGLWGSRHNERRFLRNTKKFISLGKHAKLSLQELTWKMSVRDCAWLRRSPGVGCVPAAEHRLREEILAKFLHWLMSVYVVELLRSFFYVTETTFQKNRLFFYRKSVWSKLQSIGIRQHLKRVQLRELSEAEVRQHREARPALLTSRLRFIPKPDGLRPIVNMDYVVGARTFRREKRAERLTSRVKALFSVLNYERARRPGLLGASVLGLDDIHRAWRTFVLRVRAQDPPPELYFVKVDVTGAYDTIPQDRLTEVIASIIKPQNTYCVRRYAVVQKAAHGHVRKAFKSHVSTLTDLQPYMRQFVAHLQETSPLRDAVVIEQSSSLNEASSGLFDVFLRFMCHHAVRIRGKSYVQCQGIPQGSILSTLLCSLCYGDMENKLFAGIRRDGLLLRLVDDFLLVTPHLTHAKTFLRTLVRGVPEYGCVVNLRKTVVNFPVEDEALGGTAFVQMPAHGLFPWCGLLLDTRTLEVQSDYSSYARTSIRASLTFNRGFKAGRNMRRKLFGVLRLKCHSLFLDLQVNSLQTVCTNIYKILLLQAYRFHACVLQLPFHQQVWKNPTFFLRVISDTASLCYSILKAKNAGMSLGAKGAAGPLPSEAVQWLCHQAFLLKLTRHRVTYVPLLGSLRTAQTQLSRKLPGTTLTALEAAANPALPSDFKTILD
Chain of DNA polymerase I, thermostable (Thermus aquaticus) (P19821 whole entry): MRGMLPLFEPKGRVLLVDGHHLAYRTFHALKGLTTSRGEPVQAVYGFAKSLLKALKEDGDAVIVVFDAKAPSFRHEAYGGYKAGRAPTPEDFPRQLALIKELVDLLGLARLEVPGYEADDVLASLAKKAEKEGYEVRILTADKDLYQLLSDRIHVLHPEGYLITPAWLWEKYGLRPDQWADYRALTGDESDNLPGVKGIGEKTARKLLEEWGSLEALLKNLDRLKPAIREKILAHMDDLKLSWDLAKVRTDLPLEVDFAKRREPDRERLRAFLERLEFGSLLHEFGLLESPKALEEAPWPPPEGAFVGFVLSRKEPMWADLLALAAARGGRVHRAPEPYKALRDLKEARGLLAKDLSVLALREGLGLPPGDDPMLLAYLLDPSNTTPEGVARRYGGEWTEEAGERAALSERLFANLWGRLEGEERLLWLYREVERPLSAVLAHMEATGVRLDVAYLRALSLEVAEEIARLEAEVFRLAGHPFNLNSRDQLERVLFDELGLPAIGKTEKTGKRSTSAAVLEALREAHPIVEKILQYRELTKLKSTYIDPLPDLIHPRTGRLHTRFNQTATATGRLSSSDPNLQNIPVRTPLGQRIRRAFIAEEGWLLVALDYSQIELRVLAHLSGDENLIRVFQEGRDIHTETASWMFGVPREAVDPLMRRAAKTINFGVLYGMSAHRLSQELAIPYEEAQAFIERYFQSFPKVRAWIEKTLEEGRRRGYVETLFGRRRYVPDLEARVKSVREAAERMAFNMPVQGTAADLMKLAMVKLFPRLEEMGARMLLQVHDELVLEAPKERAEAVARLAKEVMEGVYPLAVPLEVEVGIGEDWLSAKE

Consider `COc1cc(OC)c2c(c1)c(-c1c(OC)cc3cc4oc(C)cc(=O)c4c(O)c3c1OC)c(O)c1c(=O)cc(C)oc12`, for which, in test [1], the outcome was inactive.
Still for that read-out and setting: for `COc1cc(OC)c2c(c1)c(-c1c(OC)cc3cc(O)c4c(=O)cc(C)oc4c3c1OC)c(O)c1c(=O)cc(C)oc12` the value was “inactive”.
For `COc1cc(OC)c2c(O)c3c(=O)cc(C)oc3c(-c3c(O)cc4cc(O)c5c(=O)cc(C)oc5c4c3OC)c2c1`, the result in test [1] was inactive. The inhibition (as a rule, the drop in the measured response relative to a control, in per cent) was determined as 40% in test [2] and 41% in test [3].
The corresponding values for `COc1cc(OC)c2c(O)c3c(=O)cc(C)oc3c(-c3c(OC)cc4cc5oc(C)cc(=O)c5c(O)c4c3OC)c2c1` are “inactive”, 49% and 52%.
With `COc1cc(OC)c2c(O)c3c(=O)cc(C)oc3c(-c3c(OC)cc4cc(O)c5c(=O)cc(C)oc5c4c3OC)c2c1`, in test [1], the outcome was inactive. Moreover, the inhibition in test [2] and in test [3] was 40% each time.

The values are drawn from ChEMBL document CHEMBL1159338, “New dimeric naphthopyrones from Aspergillus niger” (J Nat Prod, 2003).
